Experiment [1] deals with T1, 5-hydroxytryptamine receptor 1A (Homo sapiens, UniProt P08908).
T1 sequence (P08908 whole entry): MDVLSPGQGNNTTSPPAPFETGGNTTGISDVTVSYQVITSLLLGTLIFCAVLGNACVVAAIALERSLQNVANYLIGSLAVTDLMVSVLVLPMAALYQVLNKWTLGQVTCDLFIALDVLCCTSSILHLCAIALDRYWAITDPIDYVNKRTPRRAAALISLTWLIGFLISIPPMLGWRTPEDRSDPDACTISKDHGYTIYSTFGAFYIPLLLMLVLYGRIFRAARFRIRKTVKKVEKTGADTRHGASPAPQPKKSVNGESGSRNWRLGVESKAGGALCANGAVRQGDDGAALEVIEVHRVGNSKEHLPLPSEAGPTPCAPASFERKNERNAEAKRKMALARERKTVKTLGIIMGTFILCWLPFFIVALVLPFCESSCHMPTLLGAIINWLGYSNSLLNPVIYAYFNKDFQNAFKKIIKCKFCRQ
Nature of the experiment: Displacement of [3H]8-OH-DPAT from human 5HT1A receptor expressed in HeLa cells after 30 mins. Type of experiment: cell-based. The method in brief:
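pKi is derived from displacement of [3H]-8-OH-DPAT binding at human cloned 5-HT1A receptor. Values are means ± SEMs of 3–6 separate experiments.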
A general note: In a radioligand displacement assay an active substance lowers the binding of a labelled ligand.

Experiment [2] has as its target T2, Alpha-2A adrenergic receptor (Homo sapiens, UniProt P08913).
T2 sequence (P08913 whole entry): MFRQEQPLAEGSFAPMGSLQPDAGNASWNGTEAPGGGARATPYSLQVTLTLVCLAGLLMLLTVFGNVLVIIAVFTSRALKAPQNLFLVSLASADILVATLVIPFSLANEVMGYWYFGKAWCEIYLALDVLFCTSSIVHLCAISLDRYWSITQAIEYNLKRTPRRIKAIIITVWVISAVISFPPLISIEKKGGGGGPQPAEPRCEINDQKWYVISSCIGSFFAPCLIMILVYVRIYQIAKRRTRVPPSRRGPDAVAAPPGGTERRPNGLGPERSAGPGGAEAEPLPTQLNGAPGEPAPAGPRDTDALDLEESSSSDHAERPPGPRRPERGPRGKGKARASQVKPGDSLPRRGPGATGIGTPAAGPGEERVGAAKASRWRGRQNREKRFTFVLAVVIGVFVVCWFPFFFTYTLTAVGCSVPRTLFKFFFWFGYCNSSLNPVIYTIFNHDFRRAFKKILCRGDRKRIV
Nature of the experiment: Displacement of [3H]RX821002 from human alpha2A adrenoceptor expressed in CHO cells after 30 mins by scintillation counting. Type of experiment: cell-based. The method in brief:
(§1)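 Binding and functional assays run on CHO cells expressing recombinant human α2-AR subtypes. Functional read-outs are agonist potency (pEC50) with intrinsic activity (ia), or antagonist pKb. Affinity is reported as pKi. Values are means ± SEMs of 3–6 separate experiments.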

In experiment [3] the target is T3, Alpha-2B adrenergic receptor (Homo sapiens, UniProt P18089).
T3 sequence (P18089 whole entry): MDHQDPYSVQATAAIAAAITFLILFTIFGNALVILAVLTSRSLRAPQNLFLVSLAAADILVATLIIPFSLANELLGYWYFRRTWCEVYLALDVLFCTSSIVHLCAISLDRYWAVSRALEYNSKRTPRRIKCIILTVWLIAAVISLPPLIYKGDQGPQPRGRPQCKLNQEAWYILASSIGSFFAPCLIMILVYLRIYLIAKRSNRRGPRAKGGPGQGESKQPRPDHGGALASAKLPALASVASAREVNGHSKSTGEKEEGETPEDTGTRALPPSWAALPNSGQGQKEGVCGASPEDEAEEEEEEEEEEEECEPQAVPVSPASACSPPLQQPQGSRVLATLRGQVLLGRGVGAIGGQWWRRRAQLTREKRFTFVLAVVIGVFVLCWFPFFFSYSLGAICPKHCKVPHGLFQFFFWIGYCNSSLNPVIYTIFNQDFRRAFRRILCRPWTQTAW
Put plainly: Displacement of [3H]RX821002 from human alpha2B adrenoceptor expressed in CHO cells after 30 mins by scintillation counting. The experiment is classed as cell-based. In a few lines:
as §1

Experiment [4] concerns the target T3, Alpha-2B adrenergic receptor. Nature of the experiment: Agonist activity at human alpha2B adrenoceptor expressed in CHO cells assessed as extracellular acidification measured after 4 mins by cytosensor microphysiometric analysis.
Experiment [5] deals with Mus musculus. Put plainly: Effect on morphine-dependence in CD1 mouse assessed as decrease in naloxone-precipitated jumping at 0.025 mg/kg, ip administered chronically 15 mins prior to each morphine challenge relative to vehicle-treated control. The experiment is classed as functional, organism-based. Also on record: dose 0.025 mg/kg. The method in brief: (§2)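 Acquisition of morphine dependence in mice, tested with repeated ip dosing (racemate 0.05 mg/kg, enantiomers 0.025 mg/kg). Withdrawal was precipitated by naloxone. Scored signs were jumping frequency and somatic signs (rearing, forepaw tremors, teeth chatter). Groups were compared with vehicle and with the morphine group.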

Experiment [6] concerns Mus musculus. Put plainly: Effect on morphine-dependence in CD1 mouse assessed as decrease in naloxone-precipitated jumping at 0.025 mg/kg, ip administered acutely 15 mins prior to naloxone challenge relative to vehicle-treated control. Type of experiment: functional, organism-based. Further details: dose 0.025 mg/kg. In a few lines:
(§3)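 Expression of morphine dependence in mice, tested with a single acute ip dose (racemate 0.05 mg/kg, enantiomers 0.025 mg/kg). Withdrawal was precipitated by naloxone in control and morphine-treated mice. Scored signs were jumping frequency and somatic signs (rearing, forepaw tremors, teeth chatter). Groups were compared with vehicle and with the morphine group.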

Experiment [7] deals with Mus musculus. Put plainly: Effect on morphine-dependence in CD1 mouse assessed as decrease in naloxone-precipitated rearing at 0.025 mg/kg, ip administered chronically 15 mins prior to each morphine challenge relative to vehicle-treated control. The experiment is classed as functional, organism-based. Further details: dose 0.025 mg/kg. In a few lines: as §2
Experiment [8] relates to Mus musculus. Put plainly: Effect on morphine-dependence in CD1 mouse assessed as decrease in naloxone-precipitated rearing at 0.025 mg/kg, ip administered acutely 15 mins prior to naloxone challenge relative to vehicle-treated control. Further details: dose 0.025 mg/kg. Type of experiment: functional, organism-based. The method in brief: as §3
In experiment [9] the test system is Mus musculus. Put plainly: Effect on morphine-dependence in CD1 mouse assessed as decrease in naloxone-precipitated forepaw tremors at 0.025 mg/kg, ip administered chronically 15 mins prior to each morphine challenge relative to vehicle-treated control. The experiment is classed as functional, organism-based. Also on record: dose 0.025 mg/kg. In a few lines: as §2

Experiment [10] has as its system Mus musculus. Put plainly: Effect on morphine-dependence in CD1 mouse assessed as decrease in naloxone-precipitated forepaw tremors at 0.025 mg/kg, ip administered acutely 15 mins prior to naloxone challenge relative to vehicle-treated control. The experiment is classed as functional, organism-based. Further details: dose 0.025 mg/kg. The method in brief:
as §3

In experiment [11] the test system is Mus musculus. Nature of the experiment: Effect on morphine-dependence in CD1 mouse assessed as decrease in naloxone-precipitated teeth chatter at 0.025 mg/kg, ip administered chronically 15 mins prior to each morphine challenge relative to vehicle-treated control. The experiment is classed as functional, organism-based. Further details: dose 0.025 mg/kg. In a few lines:
as §2

Experiment [12] has as its system Mus musculus. Nature of the experiment: Effect on morphine-dependence in CD1 mouse assessed as decrease in naloxone-precipitated teeth chatter at 0.025 mg/kg, ip administered acutely 15 mins prior to naloxone challenge relative to vehicle-treated control. Type of experiment: functional, organism-based. Further details: dose 0.025 mg/kg. In a few lines: as §3
In experiment [13] the test system is Mus musculus. Nature of the experiment: Antidepressant activity in CD1 mouse assessed as decrease in immobility time at 0.025 mg/kg, ip administered 30 mins prior to coadministration with WAY100635 measured after 15 mins by forced swim test relative to vehicle-treated control. Also on record: dose 0.025 mg/kg. Type of experiment: functional, organism-based. The method in brief:
(§4)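 Forced swimming test in mice using 0.025 mg/kg ip test dose. It was combined with the 5-HT1A antagonist WAY 100635 (0.1 mg/kg, sc) or with the α2 antagonist yohimbine (1.250 mg/kg, ip). Each antagonist was also given alone. Immobility time is the read-out, given as means ± SEMs of 7–8 animals.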

Experiment [14] concerns Mus musculus. Put plainly: Antidepressant activity in CD1 mouse assessed as decrease in immobility time at 0.025 mg/kg, ip administered 15 mins prior to coadministration with yohimbine measured after 15 mins by forced swim test relative to vehicle-treated control. The experiment is classed as functional, organism-based. Further details: dose 0.025 mg/kg. In a few lines:
as §4

Experiment [15] concerns the target T4, Alpha-2C adrenergic receptor (Homo sapiens, UniProt P18825).
T4 sequence (P18825 whole entry): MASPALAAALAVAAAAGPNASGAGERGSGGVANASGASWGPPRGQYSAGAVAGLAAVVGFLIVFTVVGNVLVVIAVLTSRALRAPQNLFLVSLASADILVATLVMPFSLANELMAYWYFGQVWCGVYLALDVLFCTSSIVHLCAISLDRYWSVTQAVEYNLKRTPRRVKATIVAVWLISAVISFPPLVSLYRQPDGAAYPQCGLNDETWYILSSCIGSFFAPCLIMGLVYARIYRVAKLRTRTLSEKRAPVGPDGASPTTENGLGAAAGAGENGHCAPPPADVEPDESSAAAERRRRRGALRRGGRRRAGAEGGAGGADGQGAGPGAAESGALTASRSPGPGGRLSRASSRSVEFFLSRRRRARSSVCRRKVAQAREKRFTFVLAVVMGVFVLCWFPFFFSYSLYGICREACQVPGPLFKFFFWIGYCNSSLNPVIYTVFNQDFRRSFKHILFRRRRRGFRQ
Put plainly: Displacement of [3H]RX821002 from human alpha2C adrenoceptor expressed in CHO cells after 30 mins by scintillation counting. The experiment is classed as cell-based. The method in brief:
as §1

Experiment [16] deals with T4, Alpha-2C adrenergic receptor. Nature of the experiment: Agonist activity at human alpha2C adrenoceptor expressed in CHO cells assessed as extracellular acidification measured after 4 mins by cytosensor microphysiometric analysis. The experiment is classed as functional, cell-based. In a few lines: as §1
The target in experiment [17] is T5, Alpha-2C adrenergic receptor (Homo sapiens) (UniProt P18825).
T5 sequence (whole entry): T4 sequence (P18825 whole entry)
Put plainly: Agonist activity at human alpha2C adrenoceptor expressed in CHO cells assessed as extracellular acidification measured after 4 mins by cytosensor microphysiometric analysis relative to control. Type of experiment: functional, cell-based. The method in brief:
as §1

Experiment [18] has as its system Mus musculus. Put plainly: Antidepressant activity in CD1 mouse assessed as decrease in immobility time at 0.1 mg/kg, sc measured after 15 mins by forced swim test relative to vehicle-treated control. Type of experiment: functional, organism-based. Further details: dose 0.1 mg/kg. The method in brief:
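Mouse forced swim test scoring immobility time. The 5-HT1A-R antagonist was given alone at 0.1 mg/kg sc. Groups were compared with vehicle-treated mice, with 7–8 animals per group, and data are shown as means ± SEM.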

In experiment [19] the test system is Mus musculus. Put plainly: Antidepressant activity in CD1 mouse assessed as decrease in immobility time at 1.25 mg/kg, sc measured after 15 mins by forced swim test relative to vehicle-treated control. Type of experiment: functional, organism-based. Further details: dose 1.25 mg/kg.
For experiment [20], the system named is Mus musculus. Nature of the experiment: Antidepressant activity in CD1 mouse assessed as decrease in immobility time at 20 mg/kg, ip after 15 mins by forced swim test relative to vehicle-treated control. Type of experiment: functional, organism-based. Further details: dose 20 mg/kg. In a few lines:
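Mouse forced swimming test with immobility time as the read-out. Single ip doses were 0.012, 0.025, 0.05, 0.2 or 0.5 mg/kg, with fluoxetine 20 mg/kg ip as reference. Results are compared against vehicle-treated mice and given as means ± SEMs of 8–9 animals.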

Active and inactive are the calls of the source. The rule behind the calls is not given here.

A word on the Ki: it is a dissociation constant, usually derived from enzyme kinetics or from competition with a known ligand. For orientation: EC50 means the concentration needed to bring the measured effect to its halfway point. Regarding `C[C@H](Oc1ccccc1CC1CC1)C1=NCCN1`, the Ki in [1] is 5.75 nM; in experiment [2] it was 41.7 nM; in experiment [3], 407 nM; in [15], 275 nM. Also, the EC50 in [4] is 1580 nM; in [16] it was 2 nM. In addition, the result in the experiment on Mus musculus [5], in the experiment with Mus musculus [6], with Mus musculus [7], in the experiment with Mus musculus [8], in the experiment with Mus musculus [9] and in the experiment on Mus musculus [10] was Active. For the same compound, the result in the experiment on Mus musculus [11] and with Mus musculus [12] was Active. The result in the experiment with Mus musculus [13] and in the experiment on Mus musculus [14] was inactive. Also, the Intrinsic activity in experiment [17] was 0.85.
As for `COC(=O)[C@@H]1[C@H]2C[C@H]3c4[nH]c5ccccc5c4CCN3C[C@@H]2CC[C@@H]1O`, the result with Mus musculus [18] and with Mus musculus [19] was inactive.
Regarding `C[C@@H](Oc1ccccc1CC1CC1)C1=NCCN1`, the Ki in [1] is 39.8 nM; in experiment [2], 44.7 nM; in experiment [3] it was 339 nM; in [15] it was 234 nM. Further, the values for the EC50 in [4] and in experiment [16] were 3980 nM and 316 nM, respectively. In addition, the result in the experiment with Mus musculus [5], in the experiment with Mus musculus [6], with Mus musculus [7], in the experiment with Mus musculus [8], in the experiment with Mus musculus [9] and in the experiment on Mus musculus [10] was Active. The result with Mus musculus [11] and in the experiment on Mus musculus [12] was Active. In addition, the outcome with Mus musculus [13] and in the experiment on Mus musculus [14] was inactive. In addition, the Intrinsic activity in experiment [17] is 0.75.
Consider `CNCCC(Oc1ccc(C(F)(F)F)cc1)c1ccccc1` (configuration not stated), for which the result in the experiment on Mus musculus [20] was Active.

The values are drawn from ChEMBL document CHEMBL2086372 (ACS Med Chem Lett, 2012).
